From ChEMBL document CHEMBL3864137, “Design, Synthesis, and Pharmacological Evaluation of 2-(2,5-Dimethyl-5,6,7,8-tetrahydroquinolin-8-yl)-N-aryl Propanamides as Novel Smoothened (Smo) Antagonists” (J Med Chem, 2016)
Activity calls are given as the source filed them. The rule behind the calls is not given here.

Assays:
[1] = target: Protein smoothened (Mus musculus, UniProt P56726); test: Inhibition of Smo-mediated Hh signalling pathway in mouse Shh Light2 cells by Gli-luciferase reporter gene assay; assay type: cell-based
Sequence of Protein smoothened (P56726 whole entry): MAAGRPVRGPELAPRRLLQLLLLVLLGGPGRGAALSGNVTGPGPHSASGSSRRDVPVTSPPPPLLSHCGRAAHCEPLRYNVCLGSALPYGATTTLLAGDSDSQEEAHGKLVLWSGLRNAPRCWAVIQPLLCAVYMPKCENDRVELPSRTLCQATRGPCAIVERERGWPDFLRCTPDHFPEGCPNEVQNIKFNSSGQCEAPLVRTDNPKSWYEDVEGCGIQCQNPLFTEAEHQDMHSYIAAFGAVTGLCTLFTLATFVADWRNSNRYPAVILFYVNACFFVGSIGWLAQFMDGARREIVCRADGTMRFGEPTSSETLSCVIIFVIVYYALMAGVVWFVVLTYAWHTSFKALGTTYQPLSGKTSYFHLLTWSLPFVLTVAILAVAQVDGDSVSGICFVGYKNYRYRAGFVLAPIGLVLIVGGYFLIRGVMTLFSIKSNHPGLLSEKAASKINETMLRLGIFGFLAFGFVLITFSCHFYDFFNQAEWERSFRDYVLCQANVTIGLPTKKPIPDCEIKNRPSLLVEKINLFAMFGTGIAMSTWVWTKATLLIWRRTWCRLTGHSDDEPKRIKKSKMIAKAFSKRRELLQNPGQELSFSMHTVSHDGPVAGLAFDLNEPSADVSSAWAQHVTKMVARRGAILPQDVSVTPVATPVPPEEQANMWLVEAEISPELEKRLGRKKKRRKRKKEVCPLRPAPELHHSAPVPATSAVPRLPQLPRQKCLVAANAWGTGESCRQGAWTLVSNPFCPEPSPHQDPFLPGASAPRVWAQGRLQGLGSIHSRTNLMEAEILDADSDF
How it was run: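 Light II cells (NIH-3T3 stably carrying a Gli-responsive firefly luciferase reporter plus a Renilla luciferase vector), seeded in 96-well plates and treated. Firefly/Renilla activity in the lysates read by dual luciferase assay on a luminometer. IC50 is the mean ± SD of three separate experiments.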

[2] = tested on: HEK293; test: Inhibition of TNF-alpha stimulated NFkappaB transactivation in HEK293 cells at 20 uM measured after 24 hrs by dual luciferase reporter gene assay; assay type: cell-based; details: Homo sapiens
How it was run: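 HEK293 cells stimulated with TNF-α and treated for 24 h, then lysed for dual luciferase reporter analysis of NF-κB activity. Mean ± SD.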

[3] = Cytotoxicity against human KB cells; assay type: toxicity, cell-based
[4] = target: Voltage-gated inwardly rectifying potassium channel KCNH2 (Homo sapiens, UniProt Q12809); test: Inhibition of human ERG
Sequence of Voltage-gated inwardly rectifying potassium channel KCNH2 (Q12809 whole entry): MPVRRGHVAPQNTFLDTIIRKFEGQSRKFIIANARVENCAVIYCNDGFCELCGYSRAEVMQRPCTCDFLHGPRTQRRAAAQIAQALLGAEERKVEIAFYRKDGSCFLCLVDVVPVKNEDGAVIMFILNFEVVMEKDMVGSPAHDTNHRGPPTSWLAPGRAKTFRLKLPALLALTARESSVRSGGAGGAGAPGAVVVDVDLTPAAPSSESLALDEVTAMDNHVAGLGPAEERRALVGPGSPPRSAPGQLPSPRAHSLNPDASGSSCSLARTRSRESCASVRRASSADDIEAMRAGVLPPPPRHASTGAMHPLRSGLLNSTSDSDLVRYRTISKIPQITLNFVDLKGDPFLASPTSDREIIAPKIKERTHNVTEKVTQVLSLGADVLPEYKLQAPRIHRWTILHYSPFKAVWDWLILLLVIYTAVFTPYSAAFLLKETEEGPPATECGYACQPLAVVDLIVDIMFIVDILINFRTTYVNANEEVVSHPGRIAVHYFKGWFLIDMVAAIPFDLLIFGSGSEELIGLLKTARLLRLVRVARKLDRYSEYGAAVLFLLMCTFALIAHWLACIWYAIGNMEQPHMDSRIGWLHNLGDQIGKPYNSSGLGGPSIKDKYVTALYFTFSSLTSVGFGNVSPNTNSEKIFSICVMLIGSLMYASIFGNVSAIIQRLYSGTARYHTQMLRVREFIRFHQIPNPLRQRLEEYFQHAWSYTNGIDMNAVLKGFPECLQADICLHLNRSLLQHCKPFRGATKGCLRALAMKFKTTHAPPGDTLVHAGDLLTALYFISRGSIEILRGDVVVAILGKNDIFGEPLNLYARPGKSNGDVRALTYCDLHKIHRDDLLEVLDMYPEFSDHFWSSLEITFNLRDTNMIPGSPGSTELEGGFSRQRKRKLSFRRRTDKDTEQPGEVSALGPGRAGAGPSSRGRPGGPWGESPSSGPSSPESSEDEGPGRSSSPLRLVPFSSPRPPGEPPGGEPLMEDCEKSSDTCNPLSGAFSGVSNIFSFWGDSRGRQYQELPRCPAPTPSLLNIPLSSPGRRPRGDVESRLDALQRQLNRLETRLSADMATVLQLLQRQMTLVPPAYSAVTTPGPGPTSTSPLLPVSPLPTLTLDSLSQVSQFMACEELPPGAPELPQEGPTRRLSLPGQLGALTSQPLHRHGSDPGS

[5] = tested on: LS174T; test: Inhibition of PGE2-stimulated TCF/LEF transactivation in human LS174T cells at 20 uM measured after 6 hrs by dual luciferase reporter gene assay; assay type: cell-based
How it was run: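 LS174T cells stimulated with PGE2 and treated for 6 h, then lysed for dual luciferase reporter analysis of TCF/LEF activity. Mean ± SD.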

[6] = target: Protein smoothened (Homo sapiens) (UniProt Q99835); test: Antagonist activity at wild-type Smo (unknown origin) expressed in mouse Shh Light2 cells assessed as suppression of Gli-mRNA expression measured after 36 hrs by dual luciferase reporter gene assay; assay type: cell-based; details: in the assay text read “Gli-luciferase activity” for “Gli-mRNA expression”
Sequence of Protein smoothened (Homo sapiens) (Q99835 whole entry): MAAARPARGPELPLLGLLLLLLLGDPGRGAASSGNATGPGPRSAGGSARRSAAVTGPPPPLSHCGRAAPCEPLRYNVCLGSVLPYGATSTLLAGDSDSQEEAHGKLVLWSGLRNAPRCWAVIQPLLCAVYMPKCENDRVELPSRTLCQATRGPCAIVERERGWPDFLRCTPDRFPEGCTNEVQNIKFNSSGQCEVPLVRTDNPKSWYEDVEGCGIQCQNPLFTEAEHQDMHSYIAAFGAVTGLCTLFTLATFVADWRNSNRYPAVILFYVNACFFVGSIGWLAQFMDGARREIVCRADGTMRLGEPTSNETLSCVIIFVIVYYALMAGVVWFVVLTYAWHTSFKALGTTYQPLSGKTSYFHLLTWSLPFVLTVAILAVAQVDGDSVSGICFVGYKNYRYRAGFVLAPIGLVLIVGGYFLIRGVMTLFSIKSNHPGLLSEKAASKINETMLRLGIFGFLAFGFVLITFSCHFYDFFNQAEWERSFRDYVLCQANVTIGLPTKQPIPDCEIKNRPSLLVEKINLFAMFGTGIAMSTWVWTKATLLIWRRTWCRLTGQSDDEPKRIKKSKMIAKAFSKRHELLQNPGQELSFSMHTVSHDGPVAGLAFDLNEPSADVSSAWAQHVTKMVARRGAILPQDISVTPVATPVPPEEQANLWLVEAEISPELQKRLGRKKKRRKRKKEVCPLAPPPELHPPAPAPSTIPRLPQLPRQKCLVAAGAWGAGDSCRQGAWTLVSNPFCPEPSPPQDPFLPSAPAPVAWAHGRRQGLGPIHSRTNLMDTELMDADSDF
How it was run: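 Light II cells transfected with wild-type Smo plasmid to drive Gli-luciferase, exposed to compound for 36 h, then harvested for dual luciferase reporter assay. Mean ± SD.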

[7] = tested on: Medulloblastoma cell; test: Antiproliferative activity against mouse medulloblastoma cells isolated from Ptch+/- p53-/- mouse measured after 72 hrs by MTS assay; assay type: functional
How it was run: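 Medulloblastoma cells from Ptch+/-;p53-/- allografts in nude mice, minced and collagenase-digested, grown in Neurobasal A with B-27, EGF 20 ng/ml, bFGF 20 ng/ml, nonessential amino acids and N-acetyl cysteine 60 µg/ml. Seeded in 96-well plates, treated 72 h, viability read by MTS; mean ± SD.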

IC50 [1]	SMILES	also measured
> 1 µM	C[C@@H]1CC[C@@H]([C@@H](C)C(=O)Nc2ccc(Cl)c(-c3ccccn3)c2)[C@H]2CC(O)CC[C@H]21 (some centres not stated)	–
–	Cc1ccc(S(=O)(=O)/C=C/C#N)cc1	inhibition [2]: Active
> 1 µM	Cc1ccc2c(n1)[C@H]([C@@H](C)C(=O)Nc1ccc(Cl)c(-c3noc(C)n3)c1)CC[C@H]2C	–
–	O=S(=O)(NCCNC/C=C/c1ccc(Br)cc1)c1cccc2cnccc12	inhibition [5]: Active
0.0526 µM	Cc1ccc2c(n1)[C@H]([C@@H](C)C(=O)Nc1ccc(Cl)c(-c3nc4ccc(OC(F)(F)F)cc4n3C)c1)CC[C@H]2C	–
0.243 µM	Cc1ccc2c(n1)[C@H]([C@@H](C)C(=O)Nc1ccc(Cl)c(-c3nc4ccccc4o3)c1)CC[C@H]2C	–
0.212 µM	Cc1ccc2c(n1)[C@H]([C@@H](C)C(=O)Nc1ccc(Cl)c(-c3ccccn3)c1)CC[C@H]2C	IC50 [3]: 15 µM; IC50 [4]: > 15 µM
0.27 µM	COC(=O)[C@H](C)c1ccc(C)c2ccc(C(=O)Nc3ccc(Cl)c(-c4ccccn4)c3)nc12	–
–	CS(=O)(=O)c1ccc(C(=O)Nc2ccc(Cl)c(-c3ccccn3)c2)c(Cl)c1	inhibition [6]: Dose-dependent effect; Activity [7]: Dose-dependent effect
0.155 µM	C[C@@H]1CC[C@@H]([C@@H](C)C(=O)Nc2ccc(Cl)c(-c3ccccn3)c2)c2nc(CN3CCOCC3)ccc21	IC50 [3]: > 20 µM; IC50 [4]: 3.31 µM
> 1 µM	C[C@@H]1CC[C@@H]([C@@H](C)C(=O)Nc2ccc(Cl)c(-c3ccccn3)c2)[C@H]2CC(=O)C=C[C@H]21	–
0.265 µM	Cc1ccc2c(n1)[C@H]([C@@H](C)C(=O)Nc1ccc(Cl)c(-c3nnc(-c4ccnn4C)s3)c1)CC[C@H]2C	–

SMILES	IC50 [1]	also measured
Cc1ccc2c(n1)[C@H]([C@@H](C)C(=O)Nc1ccc(Cl)c(-c3nc4ccccc4[nH]3)c1)CC[C@H]2C	0.0459 to 0.046 µM	–
C[C@H]1[C@@H](CC(=O)Nc2ccc(Cl)c(-c3ccccn3)c2)O[C@@H]2O[C@@]3(C)CC[C@H]4[C@H](C)CC[C@@H]1[C@@]24OO3	0.241 µM	IC50 [3]: 6.61 µM; IC50 [4]: > 15 µM
C[C@@H]1CC[C@@H]2[C@]34OO[C@](C)(CC[C@@H]13)OC4O[C@]2(C)C(=O)Nc1ccc(Cl)c(-c2ccccn2)c1 (some centres not stated)	0.18 µM	–
